Series [1] concerns AMPA-induced neurotoxicity. The note with it: intravitreal administration; cited from earlier work.
A short description of series [2]: Ophthalmological examinations. The note with it: SST eye drops 10 mg/mL, 20 µL once daily; baseline and follow-up (days 7 and 13). Type of series: in vivo, Sprague-Dawley rats. Summed up: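 All animals had slit lamp biomicroscopy, indirect ophthalmoscopy and intraocular pressure measurement at baseline and on days 7 and 13 posttreatment. Groups were nondiabetic controls on vehicle, and STZ-diabetic (60 mg/kg i.v.) male Sprague-Dawley rats on once-daily drops of test compound (10 mg/mL) or 0.9% NaCl vehicle.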

For series [3], the system named is rats with streptozotocin-induced diabetes mellitus (STZ-DM). The experiment in a line: Assessment of retinal apoptosis. Type of series: in vivo, Sprague-Dawley rats. Conditions: TUNEL; SST eye drops 10 mg/mL once daily, 15 days.
The test system of series [4] is FasL, caspase-8, Bid, active caspase-3, BclxL. In words: Proapoptotic and survival signaling in neuroretina. The note with it: neuroretina of diabetic rats; SST eye drops 10 mg/mL; Western blot. Type of series: in vivo, Sprague-Dawley rats. Summed up:
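Neuroretina protein extracts were Western blotted for FasL, caspase-8, Bid, Bim, BclxL and active caspase-3, with α-tubulin as loading control. Autoradiograms were quantified by scanning densitometry as arbitrary units, means ± SD. Tissue came from STZ-diabetic rats given daily 10 mg/mL drops or saline vehicle for 14 days, and from nondiabetic controls.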
A general note: A western blot detects proteins with antibodies after separation by electrophoresis.

For series [5], the system named is rats with streptozotocin-induced diabetes mellitus (STZ-DM). In words: Electroretinography. The note with it: diabetic rats, SST eye drops 10 mg/mL once daily; scotopic. Type of series: in vivo, Sprague-Dawley rats. Put shortly:
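Scotopic ERG was recorded in both eyes before treatment and on day 14, after at least 1 h dark adaptation. Rats were under isoflurane with 0.5% proparacaine topically. b-wave amplitude and implicit time were measured to ISCEV definitions after scotopic flash (0 db). Animals were STZ-diabetic rats on daily 10 mg/mL drops or saline vehicle. Paired t test within group; means ± SD.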

Series [6] shares this test system. The experiment in a line: Assessment of glial activation. The note with it: dose-response; SST eye drops 0.5 mg/mL compared with 2 or 10 mg/mL. Format: in vivo, Sprague-Dawley rats. Put shortly: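 Male Sprague-Dawley rats made diabetic with STZ 60 mg/kg i.v. (glucose above 250 mg/dL). One drop daily for 14 days, plus one ~1 h before necropsy; saline vehicle; dose-response at 10, 2, 0.5 mg/mL. Paraffin retinal sections blocked in PBS/1% BSA/0.05% Triton X-100. Rabbit anti-GFAP 1:100, 36 h at 4C; Alexa Fluor 568 secondary. Scored 0–5 by GFAP extent, endfeet/GCL to ONL.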

For series [7], the system named is glutamate/aspartate transporter (GLAST). In words: GLAST expression in retina. Format: in vivo, Sprague-Dawley rats. Conditions: diabetic rats treated with SST eye drops 10 mg/mL. Put shortly: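 GLAST mRNA by real-time PCR, normalized to β-actin (relative quantification). For protein, paraffin retinal sections were retrieved in 10 mmol/L sodium citrate pH 6.0 and blocked 1 h at room temperature in 2% BSA/0.05% Tween PBS. They were probed with anti-GLAST 1:200, then Alexa Fluor 488 anti-rabbit (1 h), with DAPI. Fluorescence intensity was quantified as for GFAP. Rats were STZ-diabetic on daily drops or saline.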

In the case of Somatostatin [SST], in series [1], the “protection of the retina from AMPA-induced neurotoxicity” value is “protects the retina from AMPA-induced neurotoxicity”. For the same substance, the “differences in the cornea, pupil size, or intraocular pressure among groups” value in series [2] is given as “No significant differences”. The “ratio of apoptosis in all retinal layers vs diabetic rats treated with placebo” value in series [3] is on record as “significantly lower”. In addition, the BclxL expression entry in series [4] is reported as “greatly improved”. Besides, in series [5], the “b-wave amplitude, day 14 vs day −1” value is “no reduction of b-wave amplitude was observed” and the “b-wave implicit time, day 14 vs day −1” value was “did not increase”. Also, the “effect in preventing glial activation and apoptosis” value in series [6] is “significantly lower than that obtained using either 2 or 10 mg/mL”. In addition, in series [7], the “diabetes-induced downregulation of GLAST gene and protein expression” value is recorded as “this downregulation was prevented”. Also, the “GLAST protein levels in comparison with nondiabetic rats” value in series [7] (immunofluorescence) is “even increased”.

The values above are taken from PMC3712066 (Diabetes, 2013).
